≈ marks a conversion by molar mass, not a printed value.
Assays:
[1] = Cytotoxicity against human HEL cells assessed as minimum concentration required to cause microscopically detectable alteration after 2 days; type: cell-based; details: read-out: Activity
[2] = system: Vesicular stomatitis virus; assay: Antiviral activity against Vesicular stomatitis virus infected in human HEL cells assessed as protection against virus-induced cytopathogenicity after 2 days; type: functional, organism-based; details: 48 h
[3] = Cytotoxicity against human HeLa cells assessed as minimum concentration required to cause microscopically detectable alteration after 2 days; type: cell-based; details: read-out: Activity
[4] = Cytotoxicity against african green monkey Vero cells assessed as minimum concentration required to cause microscopically detectable alteration after 2 days; type: cell-based; details: chlorocebus sabaeus, read-out: Activity
[5] = system: Respiratory syncytial virus; assay: Antiviral activity against Respiratory syncytial virus infected in human HeLa cells assessed as protection against virus-induced cytopathogenicity after 2 days; type: functional, organism-based; details: 48 h
Coxsackievirus B4 [6] = assay: Antiviral activity against Coxsackie virus B4 infected in human HeLa cells assessed as protection against virus-induced cytopathogenicity after 2 days; type: functional, organism-based; details: Enterovirus B, 48 h
Sindbis virus = assay: Antiviral activity against Sindbis virus infected in african green monkey Vero cells assessed as protection against virus-induced cytopathogenicity after 2 days; type: functional, organism-based; details: 48 h
[7] = system: Vesicular stomatitis virus; assay: Antiviral activity against Vesicular stomatitis virus infected in human HeLa cells assessed as protection against virus-induced cytopathogenicity after 2 days; type: functional, organism-based; details: 48 h
Felid alphaherpesvirus 1 = assay: Antiviral activity against Feline herpes virus infected in cat CRFK cells assessed as protection against virus-induced cytopathogenicity after 2 days by MTS assay; type: functional, organism-based; details: Felid alphaherpesvirus 1, CRFK, 48 h
[8] = system: Mammalian orthoreovirus 1; assay: Antiviral activity against Reovirus-1 infected in african green monkey Vero cells assessed as protection against virus-induced cytopathogenicity after 2 days; type: functional, organism-based; details: Mammalian orthoreovirus 1, Vero, 48 h
Coxsackievirus B4 [9] = assay: Antiviral activity against Coxsackie virus B4 infected in african green monkey Vero cells assessed as protection against virus-induced cytopathogenicity after 2 days; type: functional, organism-based; details: Enterovirus B, 48 h
Influenza A virus [10] = assay: Antiviral activity against Influenza A virus H3N2 infected in MDCK cells assessed as protection against virus-induced cytopathogenicity at 100 ug/ml after 2 days; type: functional, organism-based
Procedure, shortened: (§1)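 Infected MDCK cells were treated. […] N.A. means not active at the highest concentration tested or at a subtoxic concentration.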

Influenza A virus [11] = assay: Antiviral activity against influenza A virus H1N1 infected in MDCK cells assessed as cell viability at 100 ug/ml after 2 days by MTS assay; type: functional, organism-based
Influenza B virus [12] = assay: Antiviral activity against influenza B virus infected in MDCK cells assessed as protection against virus-induced cytopathogenicity at 100 ug/ml after 2 days; type: functional, organism-based; procedure, shortened: as §1
Human alphaherpesvirus 1 [13] = assay: Antiviral activity against Herpes simplex virus-1 KOS infected in human HEL cells assessed as protection against virus-induced cytopathogenicity after 2 days; type: functional, organism-based; details: Human alphaherpesvirus 1, KOS, 48 h
Influenza B virus [14] = assay: Antiviral activity against influenza B virus infected in MDCK cells assessed as cell viability at 100 ug/ml after 2 days by MTS assay; type: functional, organism-based
[15] = Cytotoxicity against MDCK cells assessed as minimum concentration required to cause microscopically detectable alteration after 2 days; type: cell-based, Canis lupus familiaris; details: dog, read-out: Activity
Influenza A virus [16] = assay: Antiviral activity against Influenza A virus H3N2 infected in MDCK cells assessed as cell viability at 100 ug/ml after 2 days by MTS assay; type: functional, organism-based
Human alphaherpesvirus 1 [17] = assay: Antiviral activity against acyclovir-resistant TK deficient Herpes simplex virus-1 KOS infected in human HEL cells assessed as protection against virus-induced cytopathogenicity after 2 days; type: functional, organism-based; details: Human alphaherpesvirus 1, KOS, 48 h
Influenza A virus [18] = assay: Antiviral activity against influenza A virus H1N1 infected in MDCK cells assessed as protection against virus-induced cytopathogenicity at 100 ug/ml after 2 days; type: functional, organism-based; procedure, shortened: as §1
MDCK = assay: Cytotoxicity against MDCK cells by MTS assay; type: cell-based, Canis lupus familiaris; details: dog, mdck
Procedure, shortened: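 In Madin Darby canine kidney cells, the 50% cytotoxic concentration was derived from cell viability measured by the colorimetric formazan-based MTS assay.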

[19] = system: Feline infectious peritonitis virus; assay: Antiviral activity against Feline coronavirus FIPV infected in cat CRFK cells assessed as protection against virus-induced cytopathogenicity after 2 days by MTS assay; type: functional, cell-based; details: Alphacoronavirus 1, CRFK, 48 h
Human respirovirus 3 = assay: Antiviral activity against Para influenza-3 virus infected in african green monkey Vero cells assessed as protection against virus-induced cytopathogenicity after 2 days; type: functional, organism-based; details: Human respirovirus 3, Vero, 48 h
[20] = Cytotoxicity against cat CRFK cells by MTS assay; type: cell-based, Felis catus
Procedure, shortened: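 In uninfected CRFK cells, the 50% cytotoxic concentration was derived from cell viability measured by the colorimetric formazan-based MTS assay.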

Punta Toro virus = assay: Antiviral activity against Punta Toro virus infected in african green monkey Vero cells assessed as protection against virus-induced cytopathogenicity after 2 days; type: functional, organism-based; details: 48 h
Human alphaherpesvirus 2 = assay: Antiviral activity against Herpes simplex virus-2 G infected in human HEL cells assessed as protection against virus-induced cytopathogenicity after 2 days; type: functional, organism-based; details: Human alphaherpesvirus 2, strain G, 48 h

SMILES	MCC at 48 h [1]	EC50 [2]	MCC at 48 h [3]	MCC at 48 h [4]	EC50 [5]	EC50 (Coxsackievirus B4 [6])	EC50 (Sindbis virus)	EC50 [7]	EC50 (Felid alphaherpesvirus 1)	EC50 [8]	EC50 (Coxsackievirus B4 [9])	EC50 (Influenza A virus [10])	EC50 (Influenza A virus [11])	EC50 (Influenza B virus [12])	EC50 (Human alphaherpesvirus 1 [13])	EC50 (Influenza B virus [14])	EC50 (Human alphaherpesvirus 1 [17])	EC50 [19]	EC50 (Human respirovirus 3)	EC50 (Human alphaherpesvirus 2)	also measured
Nc1ccn(C[C@@H](CO)OCP(=O)(O)O)c(=O)n1.O.O [CIDOFOVIR]	> 250 µg/mL	> 250 µg/mL																			
O=c1c2ccccc2nc(-c2ccccc2)n1/N=C/c1cccc([N+](=O)[O-])c1	≥ 20 µg/mL	> 20 µg/mL	20 µg/mL	20 µg/mL	> 4 µg/mL	> 4 µg/mL	> 4 µg/mL	> 4 µg/mL	> 4 µg/mL	> 4 µg/mL	> 4 µg/mL	Not Active	Not Active	Not Active	> 20 µg/mL	Not Active	> 20 µg/mL	> 4 µg/mL	> 4 µg/mL	> 20 µg/mL	MCC at 48 h [15]: 20 µg/mL; EC50 (Influenza A virus [16]): Not Active; EC50 (Influenza A virus [18]): Not Active; CC50 (MDCK): > 100 µg/mL; CC50 ([20]; crfk): 13.8 µg/mL (≈ 37.3 µM); EC50 (Punta Toro virus): > 4 µg/mL
O=c1c2ccccc2nc(-c2ccccc2)n1/N=C/c1ccc(O)cc1	100 µg/mL	> 20 µg/mL	100 µg/mL	100 µg/mL	> 20 µg/mL	> 20 µg/mL	> 20 µg/mL	> 20 µg/mL	> 20 µg/mL	> 20 µg/mL	> 20 µg/mL	Not Active	Not Active	Not Active	> 20 µg/mL	Not Active	> 20 µg/mL	> 20 µg/mL	> 20 µg/mL	> 20 µg/mL	MCC at 48 h [15]: 20 µg/mL; EC50 (Influenza A virus [16]): Not Active; EC50 (Influenza A virus [18]): Not Active; CC50 (MDCK): 10.2 µg/mL (≈ 29.9 µM); CC50 ([20]; crfk): 59.5 µg/mL (≈ 174 µM); EC50 (Punta Toro virus): > 20 µg/mL
CN(C)c1ccc(/C=N/n2c(-c3ccccc3)nc3ccccc3c2=O)cc1		> 20 µg/mL				> 20 µg/mL			> 100 µg/mL	> 20 µg/mL		Not Active	Not Active	Not Active		Not Active	> 20 µg/mL		> 20 µg/mL		EC50 (Influenza A virus [16]): Not Active; EC50 (Influenza A virus [18]): Not Active
Nc1nc2c(ncn2COC(CO)CO)c(=O)[nH]1 [GANCICLOVIR]	> 100 µg/mL	> 100 µg/mL							0.8 µg/mL (≈ 3.13 µM)						0.05 µg/mL (≈ 0.196 µM)		2 µg/mL (≈ 7.84 µM)	> 100 µg/mL		0.07 µg/mL (≈ 0.274 µM)	CC50 ([20]; CRFK cells, read-out: CC50): > 100 µg/mL
CC(=O)N[C@H]1[C@H](OOP(=O)(O)OP(=O)(O)OC[C@H]2O[C@@H](n3ccc(=O)[nH]c3=O)[C@H](O)[C@@H]2O)O[C@H](CO)[C@@H](O)[C@@H]1O[C@](C)(OP(=O)(O)O)C(=O)O									53.1 µg/mL (≈ 67.1 µM)									11.7 µg/mL (≈ 14.8 µM)			CC50 ([20]; CRFK cells, read-out: CC50): > 100 µg/mL
COc1ccc(/C=N/n2c(-c3ccccc3)nc3ccccc3c2=O)cc1O	100 µg/mL	> 20 µg/mL	20 µg/mL	100 µg/mL	> 4 µg/mL	> 4 µg/mL	> 20 µg/mL	> 4 µg/mL	> 20 µg/mL	> 20 µg/mL	> 20 µg/mL	Not Active	Not Active	Not Active	> 20 µg/mL	Not Active	> 20 µg/mL	> 20 µg/mL	> 20 µg/mL	> 20 µg/mL	MCC at 48 h [15]: 20 µg/mL; EC50 (Influenza A virus [16]): Not Active; EC50 (Influenza A virus [18]): Not Active; CC50 (MDCK): 47.4 µg/mL (≈ 128 µM); CC50 ([20]; crfk): 42.7 µg/mL (≈ 115 µM); EC50 (Punta Toro virus): > 20 µg/mL
Nc1ncnc2c1ncn2C[C@H](O)CO [(S)-DHPA]			> 250 µg/mL	> 250 µg/mL	> 250 µg/mL	> 250 µg/mL	> 250 µg/mL	> 250 µg/mL		> 250 µg/mL	> 250 µg/mL								> 250 µg/mL		EC50 (Punta Toro virus): > 250 µg/mL
N=C(N)NCCC[C@H](N)C(=O)O [ARGININE]									1.6 µg/mL (≈ 9.18 µM)									2.6 µg/mL (≈ 14.9 µM)			CC50 ([20]; CRFK cells, read-out: CC50): > 100 µg/mL
NC(=O)c1ncn([C@@H]2O[C@H](CO)[C@@H](O)[C@H]2O)n1 [RIBAVIRIN]	> 250 µg/mL		> 250 µg/mL	> 250 µg/mL	22 µg/mL (≈ 90.1 µM)		> 250 µg/mL	22 µg/mL (≈ 90.1 µM)		> 250 µg/mL	> 250 µg/mL				> 250 µg/mL		> 250 µg/mL			> 250 µg/mL	MCC at 48 h [15]: > 100 µg/mL
O=c1[nH]c(=O)n([C@H]2C[C@H](O)[C@@H](CO)O2)cc1/C=C/Br [BRIVUDINE]	> 250 µg/mL	> 250 µg/mL																		50 µg/mL (≈ 150 µM)	
C/C(=N\n1c(-c2ccccc2)nc2ccccc2c1=O)c1ccc(Cl)cc1	100 µg/mL		100 µg/mL	100 µg/mL				> 20 µg/mL	> 100 µg/mL	> 20 µg/mL	> 20 µg/mL	Not Active	Not Active	Not Active		Not Active	> 20 µg/mL		> 20 µg/mL		EC50 (Influenza A virus [16]): Not Active; EC50 (Influenza A virus [18]): Not Active

Reference: ChEMBL document CHEMBL1287642, “Synthesis, antiviral activity and cytotoxicity evaluation of Schiff bases of some 2-phenyl quinazoline-4(3)H-ones” (Eur J Med Chem, 2010)
